Measurements taken from PubChem BioAssay.
The source made the active and inactive calls.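 Rule for the calls, unless noted: active = fluorescence slope after compound addition differing from the mean of all tested samples at 99.7% confidence, mostly higher but some lower; inactive = the rest.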

Legend:
[1] = inhibitors of TNFa-induced NFkB p65 translocation, primary screen, imaging, HUVEC, MLSMR starter and 10KST1 sets (AID 438;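 active = inhibition above 20% together with a positive visual image hit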;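 note: compound added about 3h40 before a 20 min TNFalpha stimulation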;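 for inhibition: signal is the nuclear over cytoplasmic p65 intensity ratio per well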); settings: HUVEC TNFa-induced p65 nuclear translocation; cell count: measured here: nuclei count (cytotoxicity indicator), at 2.08 µM; inhibition: at 2 µM, stronger effect = higher value, 0% TNFa-plus-vehicle, 100% no-TNFa wells
[2] = reduction of polyQ htt aggregates in cells – imaging, exon1htt(103Q)mCFP cells, high-content imaging, primary screen (AID 483;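 active = visual image review flags a hit and inhibition of aggregation exceeds 20%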;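 note: compound exposure lasted 3 days before fixation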;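 for nuclei count: percent of the per-plate median nuclei count of sample wells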); settings: exon1htt(103Q)mCFP cell line, aggregate imaging, at 2 µM; inhibition of aggregation: stronger effect = higher value; nuclei count: measured here: cell count, toxicity
[3] = endothelial E-selectin expression blockers – imaging, HUVEC, immunofluorescence, MLSMR starter and 10KST1 sets, primary screen (AID 487;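 active = visually confirmed hit in the image check and inhibition above 20%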;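 for inhibition: signal is fraction of cell area covered by stained E-selectin grains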;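 for nuclei count: 100% = median nuclei count of all wells on the same plate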); settings: HUVEC TNFalpha-induced E-selectin immunofluorescence imaging, at 2 µM; inhibition: stronger effect = higher value; nuclei count: measured here: cell number, toxicity
[4] = molecular target: Voltage-gated potassium channel subunit beta-2 (Rattus norvegicus) (UniProt P62483); experiment: inhibitors of rat Kvbeta2 reductase activity – biochemical, NADPH fluorescence, primary screen (AID 622;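 active = fluorescence slope higher than the sample average by over 3 SD, cut at about -0.22 in these data, passing the limit was not always enough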;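 note: slope of raw intensity against log time taken from 70 to 1610 s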); settings: recombinant KvBeta, 4-cyanobenzaldehyde reduction, at 10 µM, stronger effect = higher value
Voltage-gated potassium channel subunit beta-2 (Rattus norvegicus), sequence (P62483 whole entry, looked up): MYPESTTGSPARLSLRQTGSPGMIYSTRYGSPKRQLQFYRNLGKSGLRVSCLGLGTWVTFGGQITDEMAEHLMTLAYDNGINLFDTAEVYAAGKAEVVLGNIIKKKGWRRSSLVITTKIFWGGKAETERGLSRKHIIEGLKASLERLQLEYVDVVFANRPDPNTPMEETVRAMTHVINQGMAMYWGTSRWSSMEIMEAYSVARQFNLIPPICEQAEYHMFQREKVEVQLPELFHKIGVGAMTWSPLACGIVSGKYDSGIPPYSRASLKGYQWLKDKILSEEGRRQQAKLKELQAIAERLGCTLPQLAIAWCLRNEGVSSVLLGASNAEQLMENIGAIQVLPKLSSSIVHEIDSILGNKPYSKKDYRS

[5] = molecular target: Voltage-gated potassium channel subunit beta-2 (Rattus norvegicus) (UniProt P62483); experiment: enhancers of rat Kvbeta2 NADPH turnover – biochemical, NADPH fluorescence, primary screen (AID 623;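 active = NADPH fluorescence slope more negative than the mean of all samples by about 3 SD, 99.7% confidence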;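 note: fluorescence intensity change per second fitted from 20 to 320 s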); settings: Recombinant KvBeta, NADPH fluorescence decrease slope, 10 min; at 10 µM; stronger effect = lower value
[6] = molecular target: Muscarinic acetylcholine receptor M4 (Homo sapiens) (UniProt P08173); experiment: M4-linked GIRK flux change, two-sided – cell-based, HEK293 M4/GIRK, thallium flux, BTC-AM, M4 allosteric agonist project, primary screen (AID 625); settings: at 10 µM, actives lie on both sides;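 note: thallium influx through GIRK channels coupled to M4 in HEK293 cells with BTC-AM dye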
Muscarinic acetylcholine receptor M4 (Homo sapiens), sequence (P08173 whole entry, looked up): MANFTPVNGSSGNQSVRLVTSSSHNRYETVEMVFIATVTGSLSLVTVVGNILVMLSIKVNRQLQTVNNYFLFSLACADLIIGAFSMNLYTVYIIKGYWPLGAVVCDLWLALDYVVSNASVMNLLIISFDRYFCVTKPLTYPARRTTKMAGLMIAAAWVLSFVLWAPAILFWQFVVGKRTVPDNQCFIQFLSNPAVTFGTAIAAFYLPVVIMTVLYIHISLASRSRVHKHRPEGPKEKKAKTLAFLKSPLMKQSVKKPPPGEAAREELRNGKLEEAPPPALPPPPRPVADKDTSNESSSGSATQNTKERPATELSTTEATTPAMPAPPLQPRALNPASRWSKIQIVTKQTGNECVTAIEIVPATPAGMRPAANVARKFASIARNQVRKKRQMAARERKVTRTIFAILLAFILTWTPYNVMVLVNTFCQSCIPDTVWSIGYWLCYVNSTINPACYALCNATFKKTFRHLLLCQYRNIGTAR
Method in brief: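 Material – HEK293 cells with M4 receptor and GIRK channels · Buffer or medium – pH 7.3 thallium assay buffer · Doses – one dose, 10 µM final · Timing – cells overnight at 37 °C, BTC-AM loading 1 h, reads 2 min total · Measured by – kinetic fluorescence with BTC-AM dye · Controls – carbachol and DMSO controls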

[7] = blockers of RIG-like receptor reporter activation – cell-based, Sendai virus stimulus, luciferase, 10K MLSCN set, TLR/RLR signaling modifier project, primary screen (AID 602276;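 active = inhibition at or above 50% at 10 µM; inactive = inhibition below 50%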;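 note: firefly luciferase from ISG56 promoter only with Renilla not read in this screen; 0% = Sendai virus plus DMSO and 100% = medium plus DMSO without virus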); settings: HEK293 RL24 IRF3 luciferase reporter, at 10 µM, stronger effect = higher value
[8] = TLR3 IRF3 reporter activation blockers – cell-based, poly I:C stimulus, luciferase, 10K MLSCN set, primary screen (AID 602277;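 active = inhibition of the reporter signal at or above 50%; inactive = inhibition below 50%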); settings: HEK293-TLR3 RL24 IRF3 luciferase reporter, at 10 µM, stronger effect = higher value

For CCOC(=O)C1CCN(C(=O)Nc2ccc3snnc3c2)CC1, the cell count [1] was 408, the inhibition [1] was 5.7% (inactive) and the inhibition of aggregation [2] was 5% (inactive). For the same compound, the nuclei count [2] was 89.8%, the inhibition [3] was -38.5% (inactive) and the nuclei count [3] was 107%. The fluorescence slope [4] was -0.206 (inactive), the NADPH fluorescence slope [5] was -2.9e-05 (inactive) and the fluorescence slope [6] was 0.00565 (inactive). The inhibition [7] was 13.9% (inactive) and the inhibition [8] was 10.8% (inactive).
With COc1ccc(NC(=O)CCCN2C(=O)C3C4C=CC(C4)C3C2=O)c(OC)c1 (centres undefined) the cell count [1] was 554, the inhibition [1] was -1.8% (inactive) and the inhibition of aggregation [2] was 5.1% (inactive). The nuclei count [2] was 94.8%, the inhibition [3] was 49.6% (inactive) and the nuclei count [3] was 62.2%. For the same compound, the fluorescence slope [4] was -0.554 (inactive), the NADPH fluorescence slope [5] was -2.9e-05 (inactive) and the fluorescence slope [6] was 0.00549 (inactive). For the same compound, the inhibition [7] was 9.13% (inactive) and the inhibition [8] was 20.8% (inactive).
In the case of COC(=O)c1ccccc1NC(=O)c1noc2c1CC(C(C)(C)C)CC2 (centres undefined), the cell count [1] was 216, the inhibition [1] was 4.9% (inactive) and the inhibition of aggregation [2] was 0.9% (inactive). For the same compound, the nuclei count [2] was 104%, the inhibition [3] was -31.4% (inactive) and the nuclei count [3] was 116%. The fluorescence slope [4] was -0.559 (inactive), the NADPH fluorescence slope [5] was -3.2e-05 (inactive) and the fluorescence slope [6] was 0.00974 (inactive). For the same compound, the inhibition [7] was 8.65% (inactive) and the inhibition [8] was 4.53% (inactive).
With N#Cc1c(N)n(CCNC(=O)c2cccs2)c2nc3ccccc3nc12 the cell count [1] was 578, the inhibition [1] was 10.7% (inactive) and the inhibition of aggregation [2] was 17.7% (inactive). For the same compound, the nuclei count [2] was 99.9%, the inhibition [3] was 29.4% (inactive) and the nuclei count [3] was 105%. The fluorescence slope [4] was -0.0517 (inactive), the NADPH fluorescence slope [5] was -2.6e-05 (inactive) and the fluorescence slope [6] was 0.00574 (inactive). The inhibition [7] was 9.96% (inactive) and the inhibition [8] was -10% (inactive).
In the case of CCOC(=O)CC1(CC(=O)OCC)NC(=O)c2c(C)sc(C(=O)OCC)c2N1, the cell count [1] was 704, the inhibition [1] was -3.5% (inactive) and the inhibition of aggregation [2] was 16% (inactive). For the same compound, the nuclei count [2] was 94.4%, the inhibition [3] was 3.1% (inactive) and the nuclei count [3] was 112%. The fluorescence slope [4] was -0.402 (inactive), the NADPH fluorescence slope [5] was -3.3e-06 (inactive) and the fluorescence slope [6] was 0.00375 (inactive). The inhibition [7] was 10.5% (inactive) and the inhibition [8] was 17% (inactive).
For Cc1ccc(C)c(-n2c(Cc3cc(=O)[nH]c(=O)[nH]3)nnc2SCC(=O)NCc2ccco2)c1, the cell count [1] was 254, the inhibition [1] was -4.3% (inactive) and the inhibition of aggregation [2] was -32.9% (inactive). For the same compound, the nuclei count [2] was 74.4%, the inhibition [3] was 65.5% (active) and the nuclei count [3] was 64%. For the same compound, the fluorescence slope [4] was -0.549 (inactive), the NADPH fluorescence slope [5] was -6.1e-05 (inactive) and the fluorescence slope [6] was 0.00457 (inactive). For the same compound, the inhibition [7] was -2% (inactive) and the inhibition [8] was 5.02% (inactive).
In the case of O=C(c1cccn2c(=O)c3cc(Cl)ccc3nc12)N1CCOCC1, the cell count [1] was 488, the inhibition [1] was -23.1% (inactive) and the inhibition of aggregation [2] was 10% (inactive). For the same compound, the nuclei count [2] was 106%, the inhibition [3] was -117% (inactive) and the nuclei count [3] was 140%. The fluorescence slope [4] was -0.027 (inactive), the NADPH fluorescence slope [5] was 8.6e-06 (inactive) and the fluorescence slope [6] was 0.00457 (inactive). For the same compound, the inhibition [7] was 7.46% (inactive) and the inhibition [8] was 19.6% (inactive).
With COC(=O)c1c(N)nc(C)n1-c1ccc(OC)cc1 the cell count [1] was 324, the inhibition [1] was -9.2% (inactive) and the inhibition of aggregation [2] was 32.1% (active). For the same compound, the nuclei count [2] was 70.1%, the inhibition [3] was 2.7% (inactive) and the nuclei count [3] was 103%. For the same compound, the fluorescence slope [4] was -0.364 (inactive), the NADPH fluorescence slope [5] was 3e-05 (inactive) and the fluorescence slope [6] was 0.00554 (inactive). The inhibition [7] was 5.37% (inactive) and the inhibition [8] was 9.69% (inactive).
With Cc1nnc(SCC(=O)NC(C)(C)C)n1CCc1ccccc1 the cell count [1] was 677, the inhibition [1] was 2.8% (inactive) and the inhibition of aggregation [2] was -3.9% (inactive). For the same compound, the nuclei count [2] was 109%, the inhibition [3] was -20.1% (inactive) and the nuclei count [3] was 135%. The fluorescence slope [4] was -0.512 (inactive), the NADPH fluorescence slope [5] was -4.5e-05 (inactive) and the fluorescence slope [6] was 0.00442 (inactive). For the same compound, the inhibition [7] was 11.7% (inactive) and the inhibition [8] was 8.89% (inactive).
With CCOc1cc(C2C(C#N)=C(N)OC(C)=C2C(C)=O)cc(Br)c1O (centres undefined) the cell count [1] was 235, the inhibition [1] was 11% (inactive) and the inhibition of aggregation [2] was -9.7% (inactive). The nuclei count [2] was 95.5%, the inhibition [3] was -29.3% (inactive) and the nuclei count [3] was 97.7%. The fluorescence slope [4] was -0.252 (inactive), the NADPH fluorescence slope [5] was -2.9e-05 (inactive) and the fluorescence slope [6] was 0.00684 (inactive). The inhibition [7] was 12.3% (inactive) and the inhibition [8] was 20.1% (inactive).
With N#CCSc1nc2c(c(C3CC=CCC3)c1C#N)CCC2 (centres undefined) the cell count [1] was 436, the inhibition [1] was 8% (inactive) and the inhibition of aggregation [2] was -9.6% (inactive). For the same compound, the nuclei count [2] was 100%, the inhibition [3] was -44.5% (inactive) and the nuclei count [3] was 112%. The fluorescence slope [4] was -0.552 (inactive), the NADPH fluorescence slope [5] was -1.6e-05 (inactive) and the fluorescence slope [6] was 0.00409 (inactive). The inhibition [7] was -0.626% (inactive) and the inhibition [8] was 27.7% (inactive).
For O=C(O)c1ccccc1C(=O)Nc1ccccc1, the cell count [1] was 476, the inhibition [1] was -6% (inactive) and the inhibition of aggregation [2] was -8.6% (inactive). The nuclei count [2] was 82.7%, the inhibition [3] was -88.4% (inactive) and the nuclei count [3] was 143%. For the same compound, the fluorescence slope [4] was -0.5 (inactive), the NADPH fluorescence slope [5] was -0.000287 (inactive) and the fluorescence slope [6] was 0.00478 (inactive). The inhibition [7] was 5.22% (inactive) and the inhibition [8] was 8.4% (inactive).
In the case of CSc1ccccc1C(=O)NC1CC2CCC1C2 (centres undefined), the cell count [1] was 246, the inhibition [1] was 4.5% (inactive) and the inhibition of aggregation [2] was 13.1% (inactive). The nuclei count [2] was 93.5%, the inhibition [3] was 15.4% (inactive) and the nuclei count [3] was 91.1%. For the same compound, the fluorescence slope [4] was -0.535 (inactive), the NADPH fluorescence slope [5] was -1.1e-05 (inactive) and the fluorescence slope [6] was 0.00469 (inactive). The inhibition [7] was 24.1% (inactive) and the inhibition [8] was 24.1% (inactive).
For COc1cccc(OCCOCCN(C)CCO)c1, the cell count [1] was 313, the inhibition [1] was 1.5% (inactive) and the inhibition of aggregation [2] was 19.1% (inactive). For the same compound, the nuclei count [2] was 85.9%, the inhibition [3] was 41.3% (inactive) and the nuclei count [3] was 88.1%. The fluorescence slope [4] was -0.532 (inactive), the NADPH fluorescence slope [5] was -2.5e-05 (inactive) and the fluorescence slope [6] was 0.00575 (inactive). The inhibition [7] was -3.56% (inactive) and the inhibition [8] was 14.6% (inactive).
